High-throughput results: PubChem BioAssay, several laboratories
In the library only some 1.4% were active in any assay of this set; here they are far more common.
CAL PDZ FP-1 = untagged CAL PDZ binding inhibitors, primary screen, biochemical, fluorescence polarization, HTS; purified CAL PDZ, TMR-peptide fluorescence polarization, 1 h; 300,000 compounds, 0.92% hits; Golgi-associated PDZ and coiled-coil motif-containing protein (Homo sapiens), Q9HD26; inhibition, % at 24.9 µM;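 active = mean inhibition of at least 30% with at least half of replicates also reaching 30%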;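 note: 0% = DMSO neutral control and 100% = excess unlabeled competitor peptide PRC23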
TbMetRS inhib = T. brucei MetRS inhibitors, primary screen, biochemical, luminescence; methionyl-tRNA synthetase (Trypanosoma brucei brucei); purified T. brucei MetRS, ATP depletion, Kinase-Glo luminescence; inhibition, % at 11.9 µM; 360,000 compounds, 0.4% hits;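 active = inhibition above a per-plate cutoff of the control wells' mean inhibition plus 3 SD, cut at about 5.5% in these data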;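 note: 0% = DMSO wells median and 100% = median of wells with control inhibitor compound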
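System: purified T. brucei MetRS enzyme / Detection: Kinase-Glo luciferase luminescence reporting remaining unconsumed ATP / Medium: HEPES buffer with MgCl2, KCl, DTT, spermine, BSA, pyrophosphatase / Replication: singlicate, one well per compound / Evaluation: percent inhibition relative to median high and low control wells / Schedule: 2 h aminoacylation at 25 °C after 15 min preincubation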
CAL PDZ FP-2 = CAL PDZ peptide-binding inhibitors, primary screen, biochemical, fluorescence polarization, Cer-tagged CAL PDZ, HTS. Golgi-associated PDZ and coiled-coil motif-containing protein (Homo sapiens), Q9HD26. inhibition, % at 20 µM. 330,000 compounds, 0.02% hits. purified CAL PDZ, TMR-peptide fluorescence polarization, 1 h. AID 504414, 2011;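 active = highest replicate inhibition of at least 40%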;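 note: plate controls were DMSO neutral control wells for no effect and unlabeled competitor peptide control wells for full effect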
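Test system: purified CerCALP PDZ construct; Compound dosing: one concentration, 20 µM compound; Also added: TMR-labelled reporter peptide T*-PRC34 bound in PDZ groove; Read-out: inhibition from polarization loss; Controls: unlabelled peptide and DMSO controls; Signal: FP readout, S and P plane fluorescence; Incubation: 1 h at RT.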
PvdQ inh = P. aeruginosa PvdQ acylase inhibitors, primary screen, biochemical, fluorescence, plate reader and imaging, single point; inhibition, % at 10 µM; purified PvdQ acylase; AID 488965, 2010; PvdQ acylase [Pseudomonas aeruginosa LESB58]; 340,000 compounds, 0.063% hits; in the data active = inhibition above about 30%, passing the limit was not always enough;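 note: 0% = vehicle neutral wells and 100% = reference inhibitor wells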
DYRK1A inh = rat Dyrk1A kinase inhibitors, primary screen, biochemical, single point, plate reader; AID 504441, 2011; 310,000 compounds, 0.43% hits; ADP-Glo luminescence, NFATc1 peptide; Dual specificity tyrosine-phosphorylation-regulated kinase 1A (Rattus norvegicus), Q63470; inhibition, % at 12.5 µM; in the data active = inhibition above about 50%;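 note: plate controls were vehicle with enzyme for no effect and no enzyme for full effect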
CDK5 p35 inh = inhibitors of human CDK5/p35 kinase, primary screen, biochemical, single concentration; Cyclin-dependent kinase 5 (Homo sapiens) + Cyclin-dependent kinase 5 activator 1 (Homo …; Recombinant CDK5/p35, ADP-Glo luminescence, 60 min; inhibition, % at 10 µM; 330,000 compounds, 0.01% hits; AID 488839, 2010;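 active = highest replicate inhibition of at least 50% and at least 75% of replicates reaching 50%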;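 note: plate controls were DMSO neutral control for no effect and GW8510 at 10 µM for full effect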
Target sequence (Q00535 whole entry, looked up): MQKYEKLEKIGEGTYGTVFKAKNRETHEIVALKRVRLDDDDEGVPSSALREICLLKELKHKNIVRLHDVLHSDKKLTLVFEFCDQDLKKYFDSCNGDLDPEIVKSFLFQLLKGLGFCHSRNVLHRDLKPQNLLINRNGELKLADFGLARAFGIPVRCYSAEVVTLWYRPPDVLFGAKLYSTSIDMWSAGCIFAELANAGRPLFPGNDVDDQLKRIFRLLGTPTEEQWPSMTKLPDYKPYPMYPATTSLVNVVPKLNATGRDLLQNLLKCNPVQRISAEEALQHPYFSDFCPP
Target sequence (Q15078 whole entry, looked up): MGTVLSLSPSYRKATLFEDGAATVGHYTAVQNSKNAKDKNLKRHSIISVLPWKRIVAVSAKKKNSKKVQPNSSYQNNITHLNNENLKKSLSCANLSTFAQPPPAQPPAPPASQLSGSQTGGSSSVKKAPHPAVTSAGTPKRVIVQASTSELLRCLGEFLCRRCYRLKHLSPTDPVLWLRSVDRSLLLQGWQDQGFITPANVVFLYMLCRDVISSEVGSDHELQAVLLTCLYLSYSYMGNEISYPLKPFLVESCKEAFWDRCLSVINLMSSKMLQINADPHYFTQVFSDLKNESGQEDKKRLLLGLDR
TbMetRS confirm = T. brucei MetRS inhibitors, confirmation, biochemical, luminescence | T. brucei MetRS enzyme, luminescence (ATP depletion) | shares compounds with TbMetRS inhib | inhibition, % at 11.9 µM | 1,400 compounds, 93% hits; in the data active = inhibition above about 7%
Jurkat tox = Jurkat T cell cytotoxicity, cytotoxicity control for T. brucei MetRS inhibitor project, luminescence, high throughput; shares compounds with TbMetRS inhib; Jurkat cells viability, ATP luminescence; inhibition, % at 8.3 µM; 1,400 compounds, 12% hits; in the data active = inhibition above about 15%;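 note: 0% = vehicle and 100% = reference inhibitor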
TbMetRS FP orth = T. brucei MetRS inhibitors, orthogonal assay for T. brucei MetRS inhibitor project, biochemical, fluorescence polarization. inhibition, % at 11.9 µM. shares compounds with TbMetRS inhib. 1,400 compounds, 44% hits. purified T. brucei MetRS; in the data active = inhibition above about 17%;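 note: 0% = vehicle wells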
Numbers without * were called inactive; · = no result shown.

SMILES	CAL PDZ FP-1	TbMetRS inhib	CAL PDZ FP-2	PvdQ inh	DYRK1A inh	CDK5 p35 inh	TbMetRS confirm	Jurkat tox	TbMetRS FP orth
CC(C)CC1NC(=O)N(CCCCN2C(=O)c3ccccc3C2=O)C1=O (stereo unspecified)	-2.7	8.8*	-0.3	1.4	-1.1	3.6	1.7	1.7	-2.5
N#Cc1nc(COc2ccc(Br)cc2)oc1NCCCn1ccnc1	-3.4	29.9*	-2.7	-5.4	-4.5	0.9	53.2*	7.0	31.0*
O=C(CSc1nc2ncccc2[nH]1)Nc1ccc2c(c1)OCO2	·	16.1*	·	·	·	·	27.0*	0.4	17.4*
COCCCN1C(=O)C(CC(=O)NCCN2CCOCC2)CC(C(=O)N(C)C)=C1C (stereo unspecified)	·	-0.9	·	·	·	·	·	·	·
Cc1cc(=O)n2c(n1)NC(=NCc1ccccc1)NC2c1ccccc1 (stereo unspecified)	·	8.5*	·	·	·	·	18.2*	1.2	10.9
O=C(NCc1cccs1)c1cccc(Nc2nc3ccc(Br)cc3[nH]2)c1	-2.7	5.7*	-1.1	-15.5	0.0	2.3	25.1*	0.7	21.6*
Cc1cc(C)c(C#N)c(Nc2ccccc2C)n1	-3.7	-0.6	-0.8	-8.0	·	0.8	·	·	·
O=C(O)CC1S/C(=N/N=C/c2ccc(-c3ccc(Cl)cc3[N+](=O)[O-])o2)NC1=O (stereo unspecified)	-5.2	10.8*	-3.3	-2.3	15.1	-1.9	14.1*	-4.0	12.2
COc1cc2nc(Nc3cccc(F)c3)nc(N)c2cc1OC	-2.1	9.1*	-1.3	-0.8	21.3	1.1	29.4*	11.6	25.0*
O=C(CSc1nnc2c(n1)[nH]c1ccc(F)cc12)NCc1ccc(F)cc1	-4.2	17.1*	-2.8	-2.2	-0.5	-2.3	70.7*	4.8	49.1*
O=C(CNS(=O)(=O)c1ccc([N+](=O)[O-])cc1)N/N=C/c1ccc(O)cc1O	34.5*	15.5*	·	-11.3	10.1	0.0	36.2*	46.1*	22.0*
Cc1ccc(-c2csc(NC(=O)CSc3nnc4c(n3)[nH]c3ccccc34)n2)cc1	3.1	7.7*	-2.6	-5.9	-5.2	-3.0	15.5*	18.4*	9.1
CC(C)NC(=O)C1(C)Cc2c(-c3ccc(N(C)C)cc3)ccnc2O1 (stereo unspecified)	·	-0.2	·	·	·	·	·	·	·
O=C(Cn1c(CO)nc2ccccc21)Nc1cc(C(F)(F)F)ccc1N1CCOCC1	-0.5	14.2*	·	-12.8	-1.9	0.0	26.4*	-1.7	4.5
COc1cccc(CNC(=O)CSc2nnc3c(n2)[nH]c2ccc(C)cc23)c1	-0.3	18.6*	-3.1	-10.4	-3.2	-0.7	78.5*	4.5	46.1*
COc1ccc(Cc2nnc(SC)n2-c2ccc(F)cc2)cc1OC	·	-0.2	·	·	·	·	·	·	·
CC(C)CC1NC(=O)N(CC(=O)Nc2ccccc2-c2ccccc2)C1=O (stereo unspecified)	2.2	0.1	0.8	-9.6	-1.2	-1.0	·	·	·
O=C(Nc1ccnn1C1CCN(Cc2ccccc2)CC1)C1CCCC1	-2.8	0.2	-0.6	-6.8	-5.9	2.5	·	·	·
CCOC(=O)C(/C=C(\C#N)C(=O)OCC)=C(/N)N1CCN(c2ccc(OC)cc2)CC1	1.0	21.8*	0.6	14.3	-2.2	-0.8	42.8*	2.9	12.7
O=[N+]([O-])c1ccc(N2CCN(c3ccccc3O)CC2)c(Cl)c1	1.0	7.0*	0.7	-3.4	3.4	0.0	12.1*	18.3*	0.9
O=C(CNC(=O)c1ccccc1F)N/N=C/c1ccc2c(c1)OCO2	-3.2	0.1	-2.1	-5.9	-1.6	0.0	·	·	·
COc1ccc(N=Nc2ccc(N)nc2N)cc1	-3.2	-1.2	1.9	11.6	3.3	2.4	·	·	·
O=C(O)CC1S/C(=N/N=C/c2ccc(-c3ccc(Cl)c([N+](=O)[O-])c3)o2)NC1=O (stereo unspecified)	-1.2	1.1	-0.5	-17.2	3.7	-1.4	·	·	·
O=C(Nc1nc2c(Cl)cccc2s1)c1ccc(Br)o1	-1.8	6.8*	-3.6	-10.4	-1.6	0.9	4.4	-4.9	3.8
O=c1c2cc(Cl)ccc2[nH]c(=S)n1Cc1ccco1	-0.8	8.1*	·	-9.3	3.6	1.1	12.6*	3.0	5.0
SMILES	CAL PDZ FP-1	TbMetRS inhib	CAL PDZ FP-2	PvdQ inh	DYRK1A inh	CDK5 p35 inh	TbMetRS confirm	Jurkat tox	TbMetRS FP orth
COc1ccc(C(C)(O)c2nc(-c3ccccc3OC)cs2)cc1 (stereo unspecified)	·	-0.3	·	·	·	·	·	·	·
COc1ccc(NC(=O)C2c3ccccc3OCC(=O)N2Cc2ccco2)cc1 (stereo unspecified)	·	-1.2	·	·	·	·	·	·	·
COC(=O)c1cc(-c2ccc(Br)cc2)n[nH]1	-1.0	10.3*	·	-9.2	14.0	0.8	28.0*	-5.0	11.9
CCN1C(=O)/C(=C\N(C(C)=O)c2ccccc2)OC1=S	-4.4	-1.4	-1.0	-3.1	·	-1.0	·	·	·
OCC1(CCOc2ccccc2)CCN(Cc2cn[nH]c2-c2ccc(F)cc2)CC1	-6.6	-0.2	-0.3	-5.2	0.4	1.1	·	·	·
Cc1ccc(CNC(=O)CSc2nnc3c(n2)[nH]c2ccccc23)cc1	-1.3	16.4*	-1.9	-19.9	-2.6	-1.6	68.6*	4.0	45.4*
CN(C)CCOC(=O)COc1ccc(Cl)cc1	-1.6	-0.1	-0.1	-8.1	-5.7	-0.4	·	·	·
Cc1cccc(N2CC(O)(c3cccs3)[N+]3=C2CCCC3)c1C (stereo unspecified)	-2.9	-0.5	-1.6	-10.4	·	-1.3	·	·	·
CCOC(=O)[C@]12CCC=C1N(Cc1ccc(Cl)cc1Cl)C(=O)[C@H](CC(=O)N1CCOCC1)C2	·	0.2	·	·	·	·	·	·	·
O=C(CSc1nc2ccc(Cl)cc2[nH]1)NCc1ccco1	-2.2	8.3*	-2.9	-5.7	1.2	-0.2	13.0*	8.3	2.0
O=C(Cc1ccc(Br)cc1)Nc1cccc(S(=O)(=O)N2CCOCC2)c1	-1.7	54.7*	-0.1	0.9	-3.4	0.7	76.2*	7.5	57.5*
CC(=O)c1ccc(NC(=O)CSc2nc3nn(-c4ccccc4)c(=O)c-3c3n2CCCCC3)cc1	-4.2	-0.2	-0.2	-20.3	·	2.1	·	·	·
